Assay results as given in ChEMBL document CHEMBL5705886, “GSK1070916, a potent Aurora B/C kinase inhibitor with broad antitumor activity in tissue culture cells and human tumor xenograft models” (Mol Cancer Ther, 2009).
The source made the active and inactive calls. No cut-off for these calls is given here.

Tests used:
[1] = test system: SW48; test: Antiproliferative activity against human SW48 cells assessed as inhibition of cell viability measured for 6 to 7 days by cell titer glo assay; type: functional, cell-based
Summary of the method: (§1)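 Cells seeded in recommended growth medium, held overnight at 37°C in 5% CO2, then exposed to serial dilutions of inhibitor for 6–7 d. A time-zero plate was read with CellTiter-Glo at dosing. Luminescent viability read at the end. No-cell wells subtracted as background, data expressed as percent of DMSO control.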

[2] = test system: SW1417; test: Antiproliferative activity against human SW1417 cells assessed as inhibition of cell viability measured for 6 to 7 days by cell titer glo assay; type: functional, cell-based; summary of the method: as §1
[3] = test system: SK-BR-3; test: Antiproliferative activity against human SK-BR-3 cells assessed as inhibition of cell viability measured for 6 to 7 days by cell titer glo assay; type: functional, cell-based; summary of the method: as §1
[4] = test system: 786-0; test: Antiproliferative activity against human 786-0 cells assessed as inhibition of cell viability measured for 6 to 7 days by cell titer glo assay; type: functional, cell-based
Summary of the method: (§2)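 Tumor lines plated in recommended growth media, overnight at 37°C, 5% CO2, then given serial dilutions; a T=0 plate read with CellTiter-Glo at dosing. After 6–7 d of exposure, viability read by CellTiter-Glo luminescence. No-cell wells subtracted, data expressed as % of DMSO control.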

[5] = test system: OVCAR-3; test: Antiproliferative activity against human OVCAR-3 cells assessed as inhibition of cell viability measured for 6 to 7 days by cell titer glo assay; type: functional, cell-based; summary of the method: as §1
[6] = test system: MIA PaCa-2; test: Antiproliferative activity against human Mia PaCa cells assessed as inhibition of cell viability measured for 6 to 7 days by cell titer glo assay; type: functional, cell-based
Summary of the method: (§3)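 Cells seeded in recommended growth medium, incubated overnight at 37°C in 5% CO2, then exposed to serial dilutions of inhibitor for 6–7 d. A parallel plate was read with CellTiter-Glo at compound addition as a T=0 value. The luminescent viability readout had no-cell background subtracted and was expressed as % of DMSO control.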

[7] = test system: HEC-1B cell line; test: Antiproliferative activity against human HEC-1B cell line assessed as inhibition of cell viability measured for 6 to 7 days by cell titer glo assay; type: functional, cell-based; summary of the method: as §2
[8] = Antiproliferative activity against human MV-522 cells assessed as inhibition of cell viability measured for 6 to 7 days by cell titer glo assay; type: functional, cell-based; settings: MV522; summary of the method: as §3
[9] = test system: NCI-H460; test: Antiproliferative activity against human NCI-H460 cells assessed as inhibition of cell viability measured for 6 to 7 days by cell titer glo assay; type: functional, cell-based; summary of the method: as §1
[10] = test system: NCI-H1299; test: Antiproliferative activity against human NCI-H1299 cells assessed as inhibition of cell viability measured for 6 to 7 days by cell titer glo assay; type: functional, cell-based; summary of the method: as §3
[11] = test system: U-266; test: Antiproliferative activity against human U266B1 cells assessed as inhibition of cell viability measured for 6 to 7 days by cell titer glo assay; type: functional, cell-based
[12] = test system: SU-DHL-16; test: Antiproliferative activity against human SU-DHL-16 cells assessed as inhibition of cell viability measured for 6 to 7 days by cell titer glo assay; type: functional, cell-based; summary of the method: as §1
[13] = test system: SUD4; test: Antiproliferative activity against human SU-DHL-4 cells assessed as inhibition of cell viability measured for 6 to 7 days by cell titer glo assay; type: functional, cell-based; summary of the method: as §1
[14] = test system: SU-DHL10; test: Antiproliferative activity against human SU-DHL-10 cells assessed as inhibition of cell viability measured for 6 to 7 days by cell titer glo assay; type: functional, cell-based; summary of the method: as §1
[15] = test system: P3HR-1; test: Antiproliferative activity against human P3HR-1 cells assessed as inhibition of cell viability measured for 6 to 7 days by cell titer glo assay; type: functional, cell-based; summary of the method: as §1
[16] = Antiproliferative activity against human 1A2 cells assessed as inhibition of cell viability measured for 6 to 7 days by cell titer glo assay; type: functional, cell-based; summary of the method: as §2
[17] = test system: L-428; test: Antiproliferative activity against human L-428 cells assessed as inhibition of cell viability measured for 6 to 7 days by cell titer glo assay; type: functional, cell-based; summary of the method: as §3
[18] = test system: JVM-3; test: Antiproliferative activity against human JVM-3 cells assessed as inhibition of cell viability measured for 6 to 7 days by cell titer glo assay; type: functional, cell-based; summary of the method: as §3
[19] = Antiproliferative activity against human Tanoue cells assessed as inhibition of cell viability measured for 6 to 7 days by cell titer glo assay; type: functional, cell-based; summary of the method: as §1
[20] = test system: THP-1; test: Antiproliferative activity against human THP-1 cells assessed as inhibition of cell viability measured for 6 to 7 days by cell titer glo assay; type: functional, cell-based; summary of the method: as §1
[21] = test system: MOLT-16; test: Antiproliferative activity against human MOLT-16 cells assessed as inhibition of cell viability measured for 6 to 7 days by cell titer glo assay; type: functional, cell-based; summary of the method: as §3
[22] = test system: CTV-1; test: Antiproliferative activity against human CTV-1 cells assessed as inhibition of cell viability measured for 6 to 7 days by cell titer glo assay; type: functional, cell-based; summary of the method: as §2
[23] = test system: HuT78; test: Antiproliferative activity against human HuT78 cells assessed as inhibition of cell viability measured for 6 to 7 days by cell titer glo assay; type: functional, cell-based; summary of the method: as §3
[24] = test system: A549; test: Effect on cell cycle distribution in human A549 cells assessed as increase in sub-2N DNA content at 2 to 5000 nM incubated for 24 to 72 hrs by flow cytometry based analysis; type: functional; settings: dose 2-5000 nM, time 24-72 hrs
[25] = test system: COLO 205; test: Induction of apoptosis in human COLO 205 cells assessed as PARP cleavage at 10 nmol/L incubated for 24 hrs by Western blot analysis; type: functional, cell-based
[26] = test system: A549; test: Induction of mitotic alteration in human A549 cells formation of malformed bipolar at 12 to 330 nmol/L incubated for 24 hrs by immunofluorescent microscopy based analysis; type: functional, cell-based; settings: dose lower […], dose upper 330.0 nmol/L
[27] = In vivo inhibition of Aurora B in human HCT-116 cells xenografted in athymic nude mouse assessed as reduction in HH3-S10 phosphorylation at 100 mg/kg, ip single dose measured upto 24 hrs relative to control; type: functional; parameters: scale not given: the % may be the effect or the level left
[28] = Toxicity in SCID nude mouse xenografted with human SW620 cells assessed as drug tolerance at 25 to 100 mg/kg, ip administered once daily for 5 consecutive days with 2 days off scheduled for 3 cycles measured upto 60 days; type: organism-based, SW-620; settings: in vivo, 1440 h, dose 25-100 mg/kg, time < 60 day
[29] = Toxicity in SCID nude mouse xenografted with human COLO 205 cells assessed as drug tolerance at 25 to 100 mg/kg, ip administered once daily for 5 consecutive days with 2 days off scheduled for 2 cycles measured upto 60 days; type: organism-based; settings: in vivo, 1440 h, dose 25-100 mg/kg, time 60 day
[30] = Toxicity in SCID nude mouse xenografted with human SW620 cells assessed as body weight loss at 25 to 100 mg/kg, ip administered once daily for 5 consecutive days with 2 days off scheduled for 3 cycles measured upto 60 days relative to control; type: organism-based, SW-620; settings: in vivo, 1440 h, dose 25-100 mg/kg, time 60 day
[31] = test system: HL-60; test: Antitumor activity in human HL-60 cells xenografted in SCID mouse assessed as median survival time at 50 mg/kg, ip administered once daily for 5 consecutive days with 2 days off scheduled for 2 cycles measured upto 120 days; type: functional; settings: time <= 120 day
[32] = biological target: Aurora kinase B (Homo sapiens) (UniProt Q96GD4)
Aurora kinase B (Homo sapiens), sequence (Q96GD4 whole entry): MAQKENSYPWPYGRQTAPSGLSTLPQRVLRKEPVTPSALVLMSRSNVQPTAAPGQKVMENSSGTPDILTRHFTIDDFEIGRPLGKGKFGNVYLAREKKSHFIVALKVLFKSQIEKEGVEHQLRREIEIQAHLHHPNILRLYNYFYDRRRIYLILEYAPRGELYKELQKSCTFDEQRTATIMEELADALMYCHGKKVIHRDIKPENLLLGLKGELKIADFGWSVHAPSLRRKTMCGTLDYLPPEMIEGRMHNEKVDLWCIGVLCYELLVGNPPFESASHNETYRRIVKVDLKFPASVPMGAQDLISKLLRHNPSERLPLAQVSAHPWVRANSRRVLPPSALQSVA

[33] = test system: HCT-116; test: Antitumor activity in human HCT-116 cells xenografted in nude mouse assessed as reduction in tumor growth at 25 to 100 mg/kg, ip administered once daily for 5 consecutive days with 2 days off scheduled for 3 cycles measured upto 60 days; settings: dose 25-100 mg/kg, time <= 60.0 day

Structure (SMILES): CCn1cc(-c2ccnc3[nH]c(-c4cccc(CN(C)C)c4)cc23)c(-c2ccc(NC(=O)N(C)C)cc2)n1 [GSK-1070916]
- EC50 [1]: 2 nM
- EC50 [2]: 19 nM
- EC50 [3]: 4 nM
- EC50 [4]: 57 nM
- EC50 [5]: 3 nM
- EC50 [6]: 3 nM
- EC50 [7]: 4 nM
- EC50 [8]: 13 nM
- EC50 [9]: 14 nM
- EC50 [10]: 23 nM
- EC50 [11]: 422 nM
- EC50 [12]: 4 nM
- EC50 [13]: 5 nM
- EC50 [14]: 15 nM
- EC50 [15]: 8 nM
- EC50 [16]: 9 nM
- EC50 [17]: 31 nM
- EC50 [18]: 2 nM
- EC50 [19]: 1480 nM
- EC50 [20]: 5 nM
- EC50 [21]: 3 nM
- EC50 [22]: 4 nM
- EC50 [23]: 14 nM
- Activity [24]: Active
- Activity [25]: Active
- Activity [26]: Active
- Activity [27]: >60%
- Activity [28]: Non-Toxic
- Activity [29]: Non-Toxic
- Activity [30]: < 15%
- MST [31]: 83 days
- T1/2 [32]: > 8 h
- Activity [33]: Active
